Reference: paper PMC6843711 (ACS Omega, 2019)

Experiments:
[1] = DPPH free radical scavenging assay
In short: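 Methanolic test compound at 0.2–1.0 μg/mL was mixed with 0.004% methanolic DPPH and kept in the dark for 30 min. Absorbance was read at 517 nm. Compound solution without DPPH served as blank and DPPH alone as control. Percent inhibition was derived from absorbance with and without antioxidant. Each measurement was repeated three times.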

diabetic mice [2] = experiment: Blood glucose levels in diabetic mice; type: in vivo; settings: LOQ = 20 mM
In short: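 Male mice (about 20 ± 2 g) were randomised into eight groups (n = 5). After an 18 h fast, diabetes was induced with a single ip alloxan dose of 50 mg/kg in 0.5 mL, and diabetic animals served as positive control. Test compound was given ip in 0.5 mL for 1 week, with saline as negative control. Cardiac blood was drawn under diethyl ether, and serum (600g, 15 min) was assayed for glucose. Triplicate; mean ± SD; Kruskal–Wallis, p < 0.05.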

diabetic mice [3] = experiment: Hematological study in vivo; settings: ip; for Alb / Chlst / Cr / TG / UA: serum
In short: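 Alloxan-diabetic male mice (single 50 mg/kg ip after 18 h fast; n = 5 per group) received test compound ip for 1 week, with a saline group as control. Cardiac blood was drawn under diethyl ether into 10% EDTA for automated haematology (RBC, WBC, Hb, MCV, MCH, MCHC, PLT, RDW, HCT) and into plain tubes. Serum (600g, 15 min) was assayed for albumin, uric acid, glucose, triglyceride and cholesterol. Triplicate; mean ± SD; Kruskal–Wallis.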

[4] = read-out: IC50, inhibition of CuSO4-induced oxidation of human LDL; cited from earlier work

| Compound | Inhibition percent (%), DPPH scavenging ([1]; conc. 0.2 μg mL^–1) | Inhibition percent (%), DPPH scavenging ([1]; conc. 0.4 μg mL^–1) | Inhibition percent (%), DPPH scavenging ([1]; conc. 0.6 μg mL^–1) | Inhibition percent (%), DPPH scavenging ([1]; conc. 0.8 μg mL^–1) | Inhibition percent (%), DPPH scavenging ([1]; conc. 1.0 μg mL^–1) | Mean blood glucose level (diabetic mice [2]; conc. 0.3 mM) | Mean blood glucose level (diabetic mice [2]; conc. 0.5 mM) | HB (diabetic mice [3]; dose 0.3 mM) | HCT (diabetic mice [3]; dose 0.3 mM) | MCH (diabetic mice [3]; dose 0.3 mM) | MCHC (diabetic mice [3]; dose 0.3 mM) | MCV (diabetic mice [3]; dose 0.3 mM) | RBC (diabetic mice [3]; dose 0.3 mM) | RDW (diabetic mice [3]; dose 0.3 mM) | WBC (diabetic mice [3]; dose 0.3 mM) | HB (diabetic mice [3]; dose 0.5 mM) | HCT (diabetic mice [3]; dose 0.5 mM) | MCH (diabetic mice [3]; dose 0.5 mM) | MCHC (diabetic mice [3]; dose 0.5 mM) | MCV (diabetic mice [3]; dose 0.5 mM) | also measured |
| --- | --- | --- | --- | --- | --- | --- | --- | --- | --- | --- | --- | --- | --- | --- | --- | --- | --- | --- | --- | --- | --- |
| O=C1O[C@H]([C@@H](O)CO)C(O)=C1O [AA, Ascorbic Acid, reference compound] | 53.13 ± 0.7% | 61.22 ± 0.7% | 69.18 ± 1% | 88.47 ± 0.9% | 98.03 ± 2% | – | – | – | – | – | – | – | – | – | – | – | – | – | – | – | – |
| Cc1nn(-c2ccccc2)c(Cl)c1C1Nc2ccccc2C(=O)N1c1ccccc1 (stereo not drawn) [Compound 4g, 2-(5-Chloro-3-methyl-1-phenyl-1H-pyrazol-4-yl)-3-phenyl-2,3-dihydroquinazolin-4(1H)-one] | 20.71 ± 0.2% | 20.32 ± 0.2% | 20.51 ± 0.1% | 21.16 ± 0.1% | 20.62 ± 0.5% | 65 ± 2 mM | 27 ± 1 mM | – | – | – | – | – | – | – | – | – | – | – | – | – | – |
| Cc1ccc(N2C(=O)c3ccccc3NC2c2c(C)nn(-c3ccccc3)c2Cl)cc1 (stereo not drawn) [Compound 4h, 2-(5-Chloro-3-methyl-1-phenyl-1H-pyrazol-4-yl)-3-(p-tolyl)-2,3-dihydroquinazolin-4(1H)-one] | 11.42 ± 0.03% | 11.44 ± 0.02% | 11.46 ± 0.02% | 11.48 ± 0.04% | 11.50 ± 0.07% | 44 ± 1 mM | 22 ± 1 mM | 14.5 ± 0.1 g/dL | 37.1 ± 0.1% | 15.8 ± 0.1 ρg | 44.0 ± 0.2 g/dL | 40.9 μm^3 | 9.05 10^6/mm^3 | 21.8 ± 0.03% | 5.3 10^3/mm^3 | 14.2 ± 0.25 g/dL | 37.9 ± 0.1% | 15.5 ± 0.23 ρg | 41.2 ± 0.1 g/dL | 40.1 μm^3 | RBC (diabetic mice [3]; dose 0.5 mM): 9.92 10^6/mm^3; RDW (diabetic mice [3]; dose 0.5 mM): 23.6 ± 0.02%; WBC (diabetic mice [3]; dose 0.5 mM): 5.6 10^3/mm^3; Alb (diabetic mice [3]; dose 0.3 mM): 2.7 ± 0.04 g/dL; Chlst (diabetic mice [3]; dose 0.3 mM): 64 ± 3.2 mg/dL; Cr (diabetic mice [3]; dose 0.3 mM): 0.41 ± 0.05 mg/dL; TG (diabetic mice [3]; dose 0.3 mM): 127 ± 1.5 mg/dL; UA (diabetic mice [3]; dose 0.3 mM): 61 ± 3 µM; Alb (diabetic mice [3]; dose 0.5 mM): 2.7 ± 0.02 g/dL; Chlst (diabetic mice [3]; dose 0.5 mM): 58 ± 6 mg/dL; Cr (diabetic mice [3]; dose 0.5 mM): 0.4 ± 0.05 mg/dL; TG (diabetic mice [3]; dose 0.5 mM): 109 ± 0.7 mg/dL; UA (diabetic mice [3]; dose 0.5 mM): 62 ± 1.5 µM |
| Cc1nn(-c2ccccc2)c(Cl)c1C1Nc2ccccc2C(=O)N1c1ccc(O)cc1 (stereo not drawn) [Compound 4i, 2-(5-Chloro-3-methyl-1-phenyl-1H-pyrazol-4-yl)-3-(4-hydroxyphenyl)-2,3-dihydroquinazolin-4(1H)-one] | 80.07 ± 0.77% | 81.18 ± 0.5% | 83.9 ± 0.1% | 85.62 ± 0.3% | 86.47 ± 0.27% | 44 ± 1 mM | <LOQ | – | – | – | – | – | – | – | – | – | – | – | – | – | – |
| Cc1nn(-c2ccccc2)c(Cl)c1C1Nc2ccccc2C(=O)N1c1ccc(Cl)cc1 (stereo not drawn) [Compound 4j, 2-(5-Chloro-3-methyl-1-phenyl-1H-pyrazol-4-yl)-3-(4-chlorophenyl)-2,3-dihydroquinazolin-4(1H)-one] | 79.9 ± 0.9% | 87.68 ± 0.7% | 93.58 ± 1% | 99.37 ± 0.7% | 102 ± 2% | – | – | 14.8 ± 0.34 g/dL | 38.6 ± 0.1% | 15.7 ± 0.2 ρg | 38.6 ± 0.2 g/dL | 40.2 μm^3 | 9.34 10^6/mm^3 | 22.5 ± 0.01% | 7.6 10^3/mm^3 | 14.8 ± 0.3 g/dL | 39.6 ± 0.08% | 15.5 ± 0.03 ρg | 38.2 ± 0.1 g/dL | 39.9 μm^3 | PLT (diabetic mice [3]; dose 0.3 mM): 1350 10^3/mm^3; PLT (diabetic mice [3]; dose 0.5 mM): 1326 10^3/mm^3; RBC (diabetic mice [3]; dose 0.5 mM): 9.17 10^6/mm^3; RDW (diabetic mice [3]; dose 0.5 mM): 22.2 ± 0.02%; WBC (diabetic mice [3]; dose 0.5 mM): 8 10^3/mm^3; Alb (diabetic mice [3]; dose 0.3 mM): 2.9 ± 0.02 g/dL; Chlst (diabetic mice [3]; dose 0.3 mM): 66 ± 1.4 mg/dL; Cr (diabetic mice [3]; dose 0.3 mM): 0.41 ± 0.07 mg/dL; TG (diabetic mice [3]; dose 0.3 mM): 123 ± 3 mg/dL; UA (diabetic mice [3]; dose 0.3 mM): 65 ± 2 µM; Alb (diabetic mice [3]; dose 0.5 mM): 2.8 ± 0.01 g/dL; Chlst (diabetic mice [3]; dose 0.5 mM): 62 ± 2.8 mg/dL; Cr (diabetic mice [3]; dose 0.5 mM): 0.41 ± 0.09 mg/dL; TG (diabetic mice [3]; dose 0.5 mM): 116 ± 3 mg/dL; UA (diabetic mice [3]; dose 0.5 mM): 65 ± 2 µM |
| Cc1ccc(N2C(=O)c3ccccc3NC2c2c(C)nn(-c3ccccc3)c2Cl)c(C)c1 (stereo not drawn) [Compound 4k, 2-(5-Chloro-3-methyl-1-phenyl-1H-pyrazol-4-yl)-3-(2,4-dimethylphenyl)-2,3-dihydroquinazolin-4(1H)-one] | 67.72 ± 0.2% | 67.80 ± 0.3% | 67.87 ± 0.1% | 67.95 ± 0.2% | 68.03 ± 0.1% | 29 ± 1 mM | – | 8.0 ± 0.2 g/dL | 18.1 ± 0.1% | 15.8 ± 0.1 ρg | 44.0 ± 0.2 g/dL | 44.9 μm^3 | 8.05 10^6/mm^3 | 12.2 ± 0.01% | 3.15 10^3/mm^3 | 10.9 ± 0.1 g/dL | 34.9 ± 0.2% | 15.8 ± 0.1 ρg | 41.2 ± 0.2 g/dL | 44.1 μm^3 | RBC (diabetic mice [3]; dose 0.5 mM): 7.92 10^6/mm^3; RDW (diabetic mice [3]; dose 0.5 mM): 24.8 ± 0.01%; WBC (diabetic mice [3]; dose 0.5 mM): 2.8 10^3/mm^3; Alb (diabetic mice [3]; dose 0.3 mM): 2.8 ± 0.07 g/dL; Chlst (diabetic mice [3]; dose 0.3 mM): 64 ± 3.2 mg/dL; Cr (diabetic mice [3]; dose 0.3 mM): 0.45 ± 0.05 mg/dL; TG (diabetic mice [3]; dose 0.3 mM): 127 ± 2.5 mg/dL; UA (diabetic mice [3]; dose 0.3 mM): 66 ± 2.7 µM; Alb (diabetic mice [3]; dose 0.5 mM): 2.8 ± 0.03 g/dL; Chlst (diabetic mice [3]; dose 0.5 mM): 60 ± 6 mg/dL; Cr (diabetic mice [3]; dose 0.5 mM): 0.42 ± 0.05 mg/dL; TG (diabetic mice [3]; dose 0.5 mM): 121 ± 4 mg/dL; UA (diabetic mice [3]; dose 0.5 mM): 67 ± 3.3 µM |
| Cc1ccc(N2C(=O)c3ccccc3NC2c2c(C)nn(-c3ccccc3)c2Cl)cc1C (stereo not drawn) [Compound 4l, 2-(5-Chloro-3-methyl-1-phenyl-1H-pyrazol-4-yl)-3-(3,4-dimethylphenyl)-2,3-dihydroquinazolin-4(1H)-one] | 60.14 ± 0.1% | 60.19 ± 0.2% | 60.25 ± 0.2% | 60.30 ± 0.1% | 60.35 ± 0.2% | – | – | – | – | – | – | – | – | – | – | – | – | – | – | – | – |
| magnolamide | – | – | – | – | – | – | – | – | – | – | – | – | – | – | – | – | – | – | – | – | IC50 [4]: 9.7 µM |
